Measured values taken from ChEMBL document CHEMBL3871266, “Synthesis and cytotoxic activity of novel A-ring cleaved ursolic acid derivatives in human non-small cell lung cancer cells” (Eur J Med Chem, 2016).
Calls of active or inactive are those of the source. The calls are words filed in the database; no cut-off is given here.

What was measured:
[1] = Cytotoxicity against human NCI-H460 cells expressing CTR5 gene assessed as reduction in cell viability measured after 72 hrs by CellTiter-Blue cell viability assay; format: functional, cell-based; conditions: Homo sapiens, NCI-H460, 72 h; read-out: IC50
Method in brief: (§1)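 Monolayer cultures in RPMI-1640 with 10% FBS at 37°C, seeded at 850 (H460 CTR5), 660 (H460 LKB1+/+) or 1780 (H322) cells/well so that the end point reaches 70–80% confluence. Treated 72h; vehicle 0.15% DMSO. CellTiter-Blue added until colour change (50–60, 80–90 or 100–120 min respectively), fluorescence read at 590 nm. IC50 by nonlinear regression; three independent experiments.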

[2] = Cytotoxicity against human NCI-H322 cells assessed as reduction in cell viability measured after 72 hrs by CellTiter-Blue cell viability assay; format: functional, cell-based; conditions: Homo sapiens, NCI-H322, 72 h; read-out: IC50; method in brief: as §1
[3] = system: NCI-H460; assay: Induction of apoptosis in human NCI-H460 cells expressing CTR5 gene assessed as necrotic cells at 5 uM measured after 72 hrs by Annexin V-Cy5/propidium iodide staining-based flow cytometry (reference value: 2.1%); format: functional
[4] = system: NCI-H460; assay: Induction of apoptosis in human NCI-H460 cells expressing CTR5 gene assessed as increase in cleavage of procaspase7 at 3 to 5.5 uM measured after 24 hrs by Western blot analysis; format: functional, cell-based
Method in brief: (§2)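 Cells were seeded at 3×10^5 (H460) or 4.2×10^5 (H322) per dish and treated 24h later with DMSO or a concentration series for 24h. Lysed in cold RIPA with phosphatase and protease inhibitors, then sonicated. 30 μg protein run on Bis-Tris gels and transferred to nitrocellulose or PVDF. Detection used infrared secondary antibodies on an Odyssey imager. Signal normalized to β-actin or GAPDH and to DMSO control; three independent experiments.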

[5] = system: NCI-H322; assay: Induction of apoptosis in human NCI-H322 cells assessed as increase in cleaved PARP level at 3 to 5.5 uM measured after 24 hrs by Western blot analysis; format: functional, cell-based; method in brief: as §2
[6] = system: NCI-H322; assay: Induction of apoptosis in human NCI-H322 cells assessed as increase in cleaved caspase7 level at 3 to 5.5 uM measured after 24 hrs by Western blot analysis; format: functional, cell-based; method in brief: as §2
[7] = system: NCI-H460; assay: Induction of apoptosis in human NCI-H460 cells expressing CTR5 gene assessed as downregulation of Bcl2 expression at 3 to 5.5 uM measured after 24 hrs by Western blot analysis; format: functional, cell-based; method in brief: as §2
[8] = system: NCI-H460; assay: Induction of apoptosis in human NCI-H460 cells expressing CTR5 gene assessed as downregulation of Mcl1 short isoform expression at 3 to 4.5 uM measured after 24 hrs by Western blot analysis; format: functional, cell-based; method in brief: as §2
[9] = system: NCI-H460; assay: Induction of autophagy in human NCI-H460 cells expressing CTR5 gene assessed as acidic vesicular organelle formation at 4 uM measured after 72 hrs by acridine orange dye based flow cytometry (reference value: 91.2%); format: functional
[10] = system: NCI-H460; assay: Induction of apoptosis in human NCI-H460 cells expressing CTR5 gene assessed as viable cells at 20 uM measured after 72 hrs by Annexin V-Cy5/propidium iodide staining-based flow cytometry (reference value: 94.6%); format: functional; conditions: NCI-H460, 72 h, read-out: Activity
[11] = system: NCI-H460; assay: Induction of apoptosis in human NCI-H460 cells expressing CTR5 gene assessed as early apoptotic cells at 20 uM measured after 72 hrs by Annexin V-Cy5/propidium iodide staining-based flow cytometry (reference value: 1.8%); format: functional
[12] = system: NCI-H460; assay: Induction of apoptosis in human NCI-H460 cells expressing CTR5 gene assessed as early apoptotic cells at 4 uM measured after 72 hrs by Annexin V-Cy5/propidium iodide staining-based flow cytometry (reference value: 1.8%); format: functional
[13] = system: NCI-H460; assay: Induction of apoptosis in human NCI-H460 cells expressing CTR5 gene assessed as necrotic cells at 4 uM measured after 72 hrs by Annexin V-Cy5/propidium iodide staining-based flow cytometry (reference value: 0.9%); format: functional
[14] = system: NCI-H460; assay: Induction of apoptosis in human NCI-H460 cells expressing CTR5 gene assessed as viable cells at 4 uM measured after 72 hrs in presence of autophagy inhibitor chloroquine by Annexin V-Cy5/propidium iodide staining-based flow cytometry (reference value: 94.6%); format: functional; conditions: NCI-H460, 72 h, read-out: Activity
[15] = system: NCI-H460; assay: Induction of apoptosis in human NCI-H460 cells expressing CTR5 gene assessed as late apoptotic cells at 4 uM measured after 72 hrs in presence of autophagy inhibitor chloroquine by Annexin V-Cy5/propidium iodide staining-based flow cytometry (reference value: 2.7%); format: functional
[16] = system: NCI-H460; assay: Decrease in mTOR level in human NCI-H460 cells expressing CTR5 gene at 3 to 5.5 uM measured after 24 hrs by Western blot analysis; format: functional, cell-based; method in brief: as §2
[17] = system: NCI-H460; assay: Increase in Beclin1 level in human NCI-H460 cells expressing CTR5 gene at 3 to 5.5 uM measured after 24 hrs by Western blot analysis; format: functional, cell-based; method in brief: as §2
[18] = system: NCI-H460; assay: Increase in lipidation of LC3A/B1 to LC3A/B2 in human NCI-H460 cells expressing CTR5 gene measured after 24 hrs by Western blot analysis; format: functional, cell-based; method in brief: as §2
[19] = target: Serine/threonine-protein kinase mTOR (Homo sapiens) (UniProt P42345); assay: Inhibition of mTOR in human NCI-H460 cells expressing CTR5 gene assessed as decrease in S6 phosphorylation at S240/44 site by reverse-phase protein array method relative to control; format: cell-based
[20] = system: NCI-H460; assay: Induction of autophagy in human NCI-H460 cells expressing CTR5 gene measured after 24 hrs by reverse-phase protein array method; format: functional, cell-based

## C=C(C)[C@@H]1CC[C@]2(C)[C@H](C[C@@H](F)C34OC(=O)[C@@]5(CC[C@@H](C)[C@H](C)[C@@H]35)CC[C@]42C)[C@@]1(C)CCC(=O)NCCC
[1]
  IC50: 2600 nM
[2]
  IC50: 3.3 µM
[3]
  Activity: 5%
[4]
  Activity: Active
[5]
  Activity: Active
[6]
  Activity: Active
[7]
  Activity: Dose-dependent effect
[8]
  Activity: Dose-dependent effect
[9]
  Activity: 66.7%
[10]
  viability at 20 µM: 94.3%
[11]
  Activity: 2.8%
[12]
  Activity: 7.6%
[13]
  Activity: 3.6%
[14]
  viability at 4 µM: 77.4%
[15]
  Activity: 11.5%
[16]
  Activity: Active
[17]
  Activity: Active
[18]
  Activity: Dose-dependent effect
[19]
  inhibition: 8.4%
[20]
  Activity: Active
